TRPC4 act – TRPC4 (mouse) channel activation; HEK293 TRPC4beta/mu-opioid, Fluo4 calcium fluorescence; active compounds read high; B-score at 10 µM; 310,000 tested, 0.49% active;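 active means B-score above 5 SD of library B-scores, and initial fluorescence ratio not above library mean plus 5 SD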;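 further: positive B-score marks a calcium rise read as TRPC4 activation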
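Assay system: HEK293 cells stably co-expressing mouse TRPC4beta and mu-opioid receptor / Timing: Fluo4 dye loading 45 min at room temperature, 110 s recording / Signal: Fluo4 calcium-sensitive dye fluorescence, kinetic, 1 Hz baseline / Read-out: integrated baseline-normalised fluorescence ratio, converted to per-well B score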
TRPC4 block – blocks the mouse TRPC4 cation channel. HEK293 TRPC4beta/mu-opioid, DAMGO-evoked Fluo4 calcium flux; active compounds read low. 300,000 tested, 0.39% active. B-score at 10 µM. Q9QUQ5. AID 2247;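 active means B-score over 3 SD under the library average, no early fluorescence shift, positive overall ratio signal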
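Assay system: HEK293 cells with stable TRPC4beta plus mu-opioid receptor expression. Dosing: single dose. Measured by: Fluo4 Ca2+ flux fluorescence. Also added: DAMGO in two steps, submaximal then maximal. Read-out: B score from integrated Fluo4 fluorescence ratio.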
Kir21 block – blocks the mouse Kir2.1 inward-rectifier potassium channel | 310,000 tested, 0.85% active | B-score at 10 µM | HEK293-Kir2.1, FluxOR thallium flux fluorescence; active compounds read low | P35561;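 active means fluorescence ratio B-score at or below minus 3 SD of library scores, with starting-brightness B-score within 2 SD, cut at about -4.2 in these data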;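 further: channel flux triggered by added potassium and thallium sulfate stimulus; B-score of peak minus minimum fluorescence over baseline after thallium stimulus; more negative B-score means stronger Kir2.1 block with less thallium influx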
Target sequence (P35561 whole entry, looked up): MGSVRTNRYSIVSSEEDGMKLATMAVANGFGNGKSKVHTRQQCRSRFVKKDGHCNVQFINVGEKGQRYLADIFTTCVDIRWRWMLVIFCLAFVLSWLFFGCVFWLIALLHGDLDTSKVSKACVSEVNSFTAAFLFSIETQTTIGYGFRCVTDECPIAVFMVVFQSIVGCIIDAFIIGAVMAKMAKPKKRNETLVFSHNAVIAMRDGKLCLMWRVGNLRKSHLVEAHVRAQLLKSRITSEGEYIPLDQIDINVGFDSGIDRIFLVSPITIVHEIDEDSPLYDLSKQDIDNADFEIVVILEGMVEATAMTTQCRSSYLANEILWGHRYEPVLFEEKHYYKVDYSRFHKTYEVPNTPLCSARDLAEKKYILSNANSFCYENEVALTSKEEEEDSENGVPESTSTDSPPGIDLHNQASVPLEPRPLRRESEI
TRPC6 inhibitor – mouse TRPC6 channel inhibition | Q61143 | HEK293-TRPC6, membrane potential dye, ACh-evoked depolarization; active compounds read low | B-score at 10 µM | 310,000 tested, 1.1% active | AID 2553;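 active means B-score under library mean minus 3 SD, initial fluorescence not abnormally high, positive integrated signal ratio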;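 further: B-score derived from integrated fluorescence ratio over the kinetic read; more negative B-score means stronger inhibition of depolarization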
TRPC4 potent – allosterically enhances the mouse TRPC4 cation channel | Q9QUQ5 | HEK293 TRPC4beta/mu-opioid, DAMGO EC20, Fluo-4 Ca2+ flux; active compounds read high | B-score at 10 µM | 310,000 tested, 0.42% active | AID 2227;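 active means B-score of calcium response area above 5 SD of library B-scores, with initial fluorescence ratio within 5 SD of library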;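 further: B-score of integrated fluorescence ratio over time as area under calcium response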
TRPC6 act – activates the mouse TRPC6 cation channel; Q61143; HEK293-TRPC6 membrane potential dye fluorescence; active compounds read high; B-score at 10 µM; 310,000 tested, 0.13% active; AID 2550;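 active means B-score of the integrated fluorescence ratio above library mean plus 3 SD, and starting fluorescence ratio within library mean plus 5 SD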;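 further: higher score means more depolarization so channel activation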
Starred values were filed as active, the others as inactive; i = inactive. Hits are enriched below; roughly 2.9% of the tested compounds scored in any of these assays.

SMILES | TRPC4 act | TRPC4 block | Kir21 block | TRPC6 inhibitor | TRPC4 potent | TRPC6 act
CN(C)CC/C=C1/c2ccccc2Sc2c(O)cc(Cl)cc21 | i | i | -1.9 | i | i | i
COc1ccccc1-c1c(C)oc2cc(OC(=O)c3ccco3)ccc2c1=O | i | i | -9.2* | i | i | i
CC(NCC(O)COC1CCC(C(C)(C)C)CC1)c1ccccc1 (stereo not given) | i | i | -8.6* | i | i | i
CCOc1ccccc1NS(=O)(=O)c1ccc2[nH]c(=O)[nH]c2c1 | i | i | -0.95 | i | 13* | i
Cc1ccnc(NC(=O)c2ccc3c(c2)S(=O)(=O)c2ccccc2C3=O)c1 | i | i | -0.55 | i | i | i
CCC(NC(=O)c1ccncc1)c1ccccc1 (stereo not given) | i | i | 0 | i | i | i
CCn1c(SCc2ccc(Cl)cc2)nnc1-c1ccccc1 | i | i | -5.3* | i | i | i
O=C1c2ccccc2C(=O)N1CCC(c1ccc(F)cc1)c1ccco1 (stereo not given) | i | i | -4.8* | i | i | i
O=C(OCCN1CCN(c2ncc(C(F)(F)F)cc2Cl)CC1)c1ccc(F)cc1 | i | i | -0.08 | i | 10* | i
CC(C)(C)c1ccc(C(=O)NC(=S)NNC(=O)COc2ccccc2)cc1 | 72* | -6* | 0.96 | i | i | i
CCCCc1ccc(N/C(N)=N/c2nc(C)cc(C)n2)cc1 | 77* | i | -5.2* | i | i | i
Clc1ccc(OCCn2ccnc2)c2ccccc12 | 53* | i | -4 | i | i | i
CC#CC(=O)N1CCC(Oc2cccc(C(=O)NCc3ccccn3)c2)CC1 | i | i | 1.5 | i | i | i
COC(=O)c1cc(C#N)c(Oc2ccccc2)nc1C | i | i | 0.43 | i | i | i
COc1ccccc1CNCC(O)(c1ccc(F)cc1)c1ccc(F)cc1 | i | i | -5.9* | i | i | i
CCOC(=O)c1c(CN(C)C)oc2cc(CN(C)C)c(O)c(CSc3ccccc3)c12 | i | i | -1.1 | i | i | i
Cc1ccc(CNc2nc(-c3cccs3)nc3ccccc23)cc1 | i | i | 0.05 | i | i | i
CCCC(=O)N/C(N)=N/c1nc(C)c2ccccc2n1 | i | i | -0.07 | i | 19* | i
c1ccc(-c2oc3ncnc(NCCCn4ccnc4)c3c2-c2ccccc2)cc1 | i | i | -2.4 | i | i | i
Cc1ccc(CN=C(Nc2ccccc2)NC2CCCCC2)cc1 | i | i | -6.5* | i | i | i
S=C(Nc1ccccc1)Nc1ccc(OCc2ccc(Cl)cc2Cl)cc1 | i | i | -1.5 | i | i | i
CCN(CCn1cccn1)C(=O)C1CCC(=O)N(CCc2cccc(F)c2)C1 (stereo not given) | i | i | 1 | i | i | i
COc1ccc(/C=C/C(=O)O)cc1S(=O)(=O)N1CCCC1 | i | i | -1.1 | i | i | i
COc1ccc(C2CC(=O)c3cnc(N4CCN(Cc5ccccc5)CC4)nc3C2)cc1 (stereo not given) | i | i | -0.58 | i | 19* | i
CCN(CC)C(=O)C(=O)Nc1ccc(F)c(Cl)c1 | i | i | 2.5 | i | i | i
SMILES | TRPC4 act | TRPC4 block | Kir21 block | TRPC6 inhibitor | TRPC4 potent | TRPC6 act
CN1CCN(CC(=O)Nc2c(C#N)cnn2-c2ccccc2)CC1 | 59* | i | 0.47 | i | i | i
O=C(CCc1ccc(F)c(F)c1)NC1CCCN(Cc2ccc(Cl)cc2)C1 (stereo not given) | 53* | i | -2.8 | i | i | i
OCCNCc1cccc(Br)c1 | i | i | 0.45 | i | i | i
N=c1c(C(=O)NCc2ccco2)cc2c(=O)n3ccccc3nc2n1CC1CCCO1 (stereo not given) | i | i | 0.25 | i | i | i
CN(C)CCCCOc1cccc(Br)c1 | i | i | -0.93 | i | 20* | i
CCCc1ccc(NC(=O)C2CCCN(c3cnccn3)C2)cc1 (stereo not given) | i | i | -0.19 | i | i | i
Cc1ccnc(NS(=O)(=O)c2ccc(CC(C)C)cc2)c1 | i | i | -1.2 | i | 13* | i
CC(C)(CO)NCc1cc(Br)ccc1OCc1ccccc1 | i | i | -1.6 | i | i | i
COc1ccc(-n2c(-c3ccc(Br)cc3)c[n+]3c2CCCCC3)cc1 | i | -6* | -0.85 | i | i | i
O=C(CN(Cc1ccc(F)cc1)C(=O)CCC(=O)Nc1ccccn1)NCc1ccc(F)cc1 | i | i | 0.85 | i | i | i
CCc1cccc(NC(=O)CCCn2nc(CC)n3c(cc4occc43)c2=O)c1 | i | i | -5* | i | i | i
CCCn1c(NC(=O)c2cccc(S(=O)(=O)N3CCCC3)c2)nc2ccccc21 | i | -6* | 0.14 | i | 43* | i
CCOC(=O)/C(C#N)=C/C1=C(N2CCOCC2)CC(C)(C)OC1 | i | i | 0.03 | i | i | i
CC(C)c1ccccc1OCCCCN1CCCCC1 | i | i | -5* | i | i | i
Nc1ccc(C(=O)N/N=C/c2cn(Cc3ccccc3F)c3ccccc23)cc1 | i | i | -1.8 | i | 11* | i
Cc1cccc(CN2C(=O)/C(=C\c3ccc(C(=O)NCCN4CCOCC4)cc3)Sc3ccccc32)c1 | i | i | -0.39 | i | i | i
COc1ccc(N2CCN(C(=O)CCCn3c(=O)[nH]c4cc(Cl)ccc4c3=O)CC2)cc1 | i | -6* | 0.47 | i | i | i
CCCC(O)(CCN1CCOCC1)c1ccc(Cl)cc1 (stereo not given) | i | i | 0.01 | i | i | i
O=C1CSC(c2ccccc2[N+](=O)[O-])N1c1ccc(O)cc1 (stereo not given) | i | i | -0.3 | i | i | i
Cc1cc(OC(=O)C(C)(C)C)c([N+](=O)[O-])c(=O)[nH]1 | i | i | 1.9 | i | i | i

Screening data: PubChem, Johns Hopkins Ion Channel Center
